Measurements published in paper PMC9860304 (Proceedings of the National Academy of Sciences of the …, 2022).

System: RAN translation of r(G4C2)^exp
Assay: RAN translation assay in HEK293T cells co-transfected with
Format: cell-based
Details: read-out: IC50 for inhibition of RAN translation, approximate values
Summary of the method: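 HEK293T cells in DMEM/10% FBS at ~80% confluency were co-transfected with (G4C2)66-no ATG-GFP and an mCherry control plasmid, reseeded, and dosed 2 h later. After 24 h with compound, cells were lysed in 100 mM potassium phosphate pH 7.8 with 0.2% Triton X-100. GFP (ex 485/20, em 528/20) and mCherry (ex 530/25, em 590/35) were read, and the untransfected-cell-background-corrected GFP/mCherry ratio was used.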

SMILES: Cc1c2ccnc(C(=O)NCCN(C)C)c2cc2c3cc(O)ccc3n(C)c12 [Compound 2]
- IC50: ~300 nM
